Source: PubChem BioAssay (The Scripps Research Institute Molecular Screening Center)
CHO parental Ca: counter-screen for OX1R antagonists: effect in parental CHO cells; parental CHO-K1, ATP-induced calcium, Fluo-8 fluorescence; inhibition, % at 5.6 µM; actives 0.63% (n = 330,000); AID 463079;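 active means inhibition above that plate's mean sample inhibition plus 3 SD, cut at about 26% in these data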;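 further: 0% = ATP-challenged DMSO wells and 100% = DMSO wells without ATP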
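test system = CHO parental line | reagent = ATP stimulus | measured by = intracellular calcium via Fluo-8 no-wash fluorescent dye | control set = ATP and no-ATP DMSO wells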
zfTRPN1 agonist: agonists of zebrafish TRPN1 channel. HEK293 zebrafish TRPN1-YFP, Fluo-8 calcium fluorescence; 100% = response to 87 µM carbachol. activation, % at 3 µM. actives 0.18% (n = 220,000). AID 1424;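 active means activation above its plate's cutoff, the mean activation of test wells on that plate plus 3 SD, cut at about 19% in these data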;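 further: 0% = DMSO alone and 100% = 87 µM carbachol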
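Material: zebrafish TRPN1-YFP in HEK293 cells; Doses: single test compound dose, 3 µM nominal, 0.3% DMSO; Timing: dye loading 1 h at 37 °C, then 30 min room temperature; Technique: intracellular calcium fluorescence with Fluo-8; Benchmarks: high carbachol 87 µM, low DMSO alone.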
TRPML3 agonist: agonists of human TRPML3 channel | AID 1448 | Q8TDD5 | HEK293 TRPML3-YFP, Fluo-8 calcium fluorescence; 100% = the carbachol control signal | actives 0.29% (n = 220,000) | activation, % at 3 µM;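 active means activation above its plate's cutoff, the mean activation of the plate's test wells plus 3 SD, cut at about 12% in these data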;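 further: 0% = DMSO only wells and 100% = carbachol wells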
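Test system: HEK293 cells stably carrying human TRPML3-YFP; Doses: single dose, 3 µM final nominal compound, 0.3% DMSO final; Schedule: dye loading 1 h 37 °C then 30 min ambient, 125 s read; Technique: Fluo-8 calcium fluorescence; Benchmarks: high control carbachol 87 µM, low control DMSO.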
GPR7 antag: blocks human GPR7 receptor signaling; inhibition, % at 4.4 µM; GPR7-expressing cells, fluorescence antagonist assay; P48145; actives 1.1% (n = 290,000); in the data active means inhibition above about 16%, passing the limit was not always enough;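 further: cells stimulated with the agonist NPW; 0% = agonist with vehicle and 100% = vehicle without agonist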
Target sequence (P48145 whole entry, looked up): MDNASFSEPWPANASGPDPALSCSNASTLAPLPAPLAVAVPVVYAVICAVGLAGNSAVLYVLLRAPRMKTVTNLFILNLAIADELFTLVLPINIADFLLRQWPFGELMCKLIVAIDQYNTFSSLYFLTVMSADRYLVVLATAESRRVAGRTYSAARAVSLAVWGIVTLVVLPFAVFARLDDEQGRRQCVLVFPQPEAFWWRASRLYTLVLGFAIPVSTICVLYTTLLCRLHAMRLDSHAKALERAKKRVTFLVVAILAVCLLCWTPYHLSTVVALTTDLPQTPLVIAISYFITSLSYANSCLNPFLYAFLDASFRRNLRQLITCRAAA
OX1R antag-1: blocks the human orexin 1 receptor. actives 0.43% (n = 330,000). CHO/OX1R cells, Fluo-8 calcium fluorescence, orexin A. inhibition, % at 5 µM;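 active means inhibition above its plate's threshold, mean inhibition of all tested compounds on the plate plus 3 SD, cut at about 37% in these data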;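 further: 0% = orexin A challenge wells and 100% = SB-334867-A antagonist wells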
OX1R antag-2: antagonists of human orexin 1 receptor (OX1R). inhibition, % at 6.6 µM. actives 1.8% (n = 330,000). O43613. OX1R-expressing cells, FRET antagonist read-out; in the data active means inhibition mostly above about 38%, no sharp cut-off; inactive means mostly below about 40%;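 further: 0% = agonist challenge alone and 100% = reference antagonist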
Starred values were filed as active, the others as inactive; / = not tested or not shown; + = active, no number. Shown are actives, neighbours in structure and some others; about 3.2% of the full set was active somewhere.

SMILES	CHO parental Ca	zfTRPN1 agonist	TRPML3 agonist	GPR7 antag	OX1R antag-1	OX1R antag-2
Cn1nnnc1SCC(=O)c1ccc(Br)s1	-8	1	0	-4	-13	25
Cc1ccc(C(=O)NCC(c2ccco2)N2CCCCC2)s1 (centres undefined)	-6	/	/	/	-4	-9
CC(C)n1c2ccccc2c2nnc(SCC(=O)OCN3C(=O)c4ccccc4C3=O)nc21	-17	0	0	-9	-1	50*
O=C(O)CCNS(=O)(=O)c1cccc2nsnc12	3	/	/	/	4	62
Cn1nccc1C(=O)N1CCN(c2ccccc2F)CC1	-12	/	/	1	-11	17
O=C(O)CSc1cccc[n+]1[O-]	9	1	1	8	2	10
O=C1c2ccccc2S(=O)(=O)c2cc(N3CCOCC3)ccc21	-17	/	/	/	-22	56*
O=c1oc2cc(O)ccc2cc1-c1nc2c(s1)CCc1ccccc1-2	50*	25*	8	-4	50*	17
Cc1cc(SCC(=O)N/N=C/c2ccc(O)c(O)c2O)c(C)cc1Br	-1	0	0	-10	4	17
Cc1cccn2c(=O)c3cc(C#N)c(=N)n(CCN4CCOCC4)c3nc12	/	0	1	-12	/	/
COc1ccc(Cn2c(S(=O)(=O)CC(N)=O)nc3ccccc32)cc1[N+](=O)[O-]	-16	0	0	-3	-13	20
O=C(COC(=O)[C@@H]1CCCN1C(=O)c1cccs1)Nc1ccc(F)cc1[N+](=O)[O-]	-24	-1	0	0	-19	64*
COc1cc(OC)cc(C(=O)NCCNc2nc3cc(C)cc(C)c3cc2C#N)c1	-24	/	/	-26	3	53*
COc1ccc(NC(=O)C2=C(C)Nc3nc(CCCO)nn3C2c2ccc(OC)c(OC)c2)cc1 (centres undefined)	0	1	1	9	-10	13
COc1ccc(CCn2c(C3CCCCC3)nc3c(c(=O)c4ccccc4n3C)c2=O)cc1	-16	22*	12*	-14	16	3
N#Cc1cc([N+](=O)[O-])ccc1N1CCN(c2ccccc2O)CC1	32*	3	3	1	-12	23
O=C(Nc1ccc(C(=O)O)cc1)Nc1ccc([N+](=O)[O-])cc1	-9	/	/	-13	-10	9
O=C(Nc1ccc(C(=O)N2CCOCC2)cc1)c1ccc([N+](=O)[O-])cc1	-10	/	/	-1	1	44*
CCc1ccc(C(=O)NNC(=O)C2CSC3(C)CCC(=O)N23)cc1 (centres undefined)	-14	/	/	/	-3	10
Cc1ccc(C(=O)NCC(=O)OCC(=O)c2c(N)n(C)c(=O)n(C)c2=O)cc1C	-15	/	/	/	-26	6
CC(=O)N(C)C1=C(N2CCOCC2)C(=O)c2ccccc2C1=O	-4	-1	-1	-4	8	73*
CCN(CC)S(=O)(=O)c1ccc2c(c1)nc(CCC(=O)Nc1ccc(N3CCOCC3)cc1)n2C	-12	0	0	-13	-3	15
COc1ccc(N(CC(=O)N2CCc3ccccc3C2)S(=O)(=O)c2c(C)nn(C)c2C)cc1	-18	0	0	-10	-25	42*
O=C(NCCOC(=O)c1ccc([N+](=O)[O-])cc1)c1cccnc1	2	0	1	-3	-9	69*
COc1ccc2cc3cc(C(=O)NCc4ccccn4)oc3nc2c1	-31	1	1	-7	-16	61*
SMILES	CHO parental Ca	zfTRPN1 agonist	TRPML3 agonist	GPR7 antag	OX1R antag-1	OX1R antag-2
CCc1sc(N2C(=O)C3C4CCC(C4=C(C)C)C3C2=O)nc1-c1ccccc1 (centres undefined)	-38	-1	5	-12	23	38*
O=C(Nc1cccc(Cl)c1)NC1CC2CCC(C1)N2Cc1cccs1 (centres undefined)	-13	2	1	4	-18	11
Cc1nc2ccc(C(=O)Nc3ccc(N(C)C)cc3)cc2s1	-15	/	/	/	4	61*
O=C(CSc1cn(CCNC(=O)c2cccs2)c2ccccc12)NC1CCCCC1	-5	1	0	4	-15	41*
CN(C)c1ccc(N=Nc2ccccc2C(=O)OCC(=O)N2CCCCCC2)cc1	29*	-3	-1	-3	-14	6
C/C(N)=C(/C#N)C(=O)CSc1nc2cc(Cl)ccc2s1	-8	-1	1	3	-14	56*
Fc1ccccc1N1CCN(C(c2cccs2)c2nnnn2CCc2ccccc2)CC1 (centres undefined)	8	1	2	-4	-25	12
O=C(CCCN1C(=O)/C(=C/c2ccc(F)cc2)SC1=S)NC1CCS(=O)(=O)C1 (centres undefined)	82*	/	/	0	-6	18
Cc1ccc(C(=O)NCC(=O)OC(C)C(=O)NC2CCCc3ccccc32)cc1 (centres undefined)	-18	/	/	/	-32	13
CC(C)C1Nc2ccc(C(=O)NCCCN3CCOCC3)cc2NC1=O (centres undefined)	-7	/	/	-14	-1	15
O=C(Nc1ccc2c(c1)N(S(=O)(=O)c1cccs1)CCC2)c1c(F)cccc1Cl	-3	/	/	/	11	55*
Cc1oc2c(c1C(=O)c1ccccc1)C(=O)C(=O)c1ccccc1-2	-16	-1	8	19	5	+
N#CC(C#N)=C(Nc1ccc(F)cc1)SCc1cccc(F)c1	23	25*	21*	3	9	71*
O=C(Nc1nc2ccccc2s1)c1cc(-c2ccccc2)nn1-c1ccccc1	42*	-1	1	-7	15	30
C=CCNC(=O)c1cc2c(=O)n3cc(C)ccc3nc2nc1NCC1CCCO1 (centres undefined)	7	-1	0	-8	-9	47*
Cc1ccccc1OCC(=O)Nc1ccc(N2CCN(C)CC2)c(Cl)c1	-5	/	/	0	-24	12
Nc1cccc2c1C(=O)N(CCOc1ccc(F)cc1)C2=O	-11	/	/	-6	-17	20
CCS(=O)(=O)C(C)(CCl)C(=O)Nc1ccc(C(=O)OC)cc1 (centres undefined)	-9	0	1	-13	-8	6
Cc1nn(S(=O)(=O)c2ccc(Cl)cc2)c(C)c1Sc1ccc([N+](=O)[O-])cc1	-5	-1	0	-11	-16	11
Cc1ccc(N/C(N)=N/c2nc(CSc3nnc(C)s3)cc(=O)[nH]2)c(C)c1	-12	-1	0	31*	-27	10
